SMILES strings stand for the structures. Active and inactive are the calls of the source. The calls are words filed in the database; no cut-off is given here.

The target of series [1] is T1, Adenosine receptor A1 (Homo sapiens) (UniProt P30542).
T1 sequence (whole entry): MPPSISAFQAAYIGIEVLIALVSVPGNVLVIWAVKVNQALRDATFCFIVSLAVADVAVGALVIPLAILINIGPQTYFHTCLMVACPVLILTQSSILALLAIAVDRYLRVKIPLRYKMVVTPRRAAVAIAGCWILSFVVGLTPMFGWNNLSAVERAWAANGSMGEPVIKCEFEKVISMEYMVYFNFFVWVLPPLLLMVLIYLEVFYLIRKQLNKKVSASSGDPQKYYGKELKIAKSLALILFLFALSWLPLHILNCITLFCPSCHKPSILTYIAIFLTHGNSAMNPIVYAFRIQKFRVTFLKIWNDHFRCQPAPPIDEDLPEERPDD
The experiment in a line: Activity at human A1 adenosine receptor expressed in CHO cells assessed as inhibition of forskolin-stimulated cAMP production at 10 uM after 30 min. The class given is functional, cell-based. (Changes in cAMP serve as a functional read-out for many G protein-coupled receptors.)

The test system of series [2] is Mus musculus. The experiment in a line: Anticonvulsant activity in CF-1 albino mouse assessed as protection against subcutaneous metrazol-induced seizures at 1 mg/kg, ip. Type of series: functional, organism-based. Details: dose 1 mg/kg. The procedure, abridged: (§1)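 Dosed i.p. at 0.01 ml/g from a DMSO stock diluted to 10% DMSO (v/v) final. Single doses tested in traditional MES or s.c. metrazol seizure tests at the time of peak effect. Scored qualitatively as number of animals protected from convulsions (groups of 4–8).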

Series [3] deals with Mus musculus. The experiment in a line: Anticonvulsant activity in CF-1 albino mouse assessed as protection against maximal electroshock-induced seizures at 2 mg/kg, ip by MES test. Details: dose 2 mg/kg. The class given is functional, organism-based. The procedure, abridged: as §1
For orientation: Protection in the maximal electroshock model is a classic sign of anticonvulsant action.

Series [4] relates to Mus musculus. The experiment in a line: Anticonvulsant activity in CF-1 albino mouse assessed as protection against maximal electroshock-induced seizures at 1 mg/kg, ip by MES test. The class given is functional, organism-based. Details: dose 1 mg/kg. The procedure, abridged:
as §1

The test system of series [5] is Mus musculus. The experiment in a line: Anticonvulsant activity in ip dosed CF-1 albino mouse assessed as protection against 6 Hz psychomotor seizure after 1 hr by minimal clonic seizure test. The class given is functional. Conditions: CF-1, ip. The procedure, abridged: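 Corneal 6 Hz stimulation (32 mA, 3 s, CC97) applied 1 h post-dose (time of peak effect). Absence of minimal clonic/automatistic behavior counted as protection.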

The subject of series [6] is Mus musculus. The experiment in a line: Anticonvulsant activity in CF-1 albino mouse assessed as protection against maximal electroshock-induced seizures at 3 mg/kg, ip by MES test. Type of series: functional, organism-based. Details: dose 3 mg/kg. The procedure, abridged: as §1
In series [7] the test system is Mus musculus. The experiment in a line: Anticonvulsant activity in CF-1 albino mouse assessed as protection against subcutaneous metrazol-induced seizures at 3 mg/kg, ip. Details: dose 3 mg/kg. The class given is functional, organism-based. The procedure, abridged: as §1
Series [8] deals with T2, Adenosine receptor A3 (Homo sapiens, UniProt P0DMS8).
T2 sequence (P0DMS8 whole entry): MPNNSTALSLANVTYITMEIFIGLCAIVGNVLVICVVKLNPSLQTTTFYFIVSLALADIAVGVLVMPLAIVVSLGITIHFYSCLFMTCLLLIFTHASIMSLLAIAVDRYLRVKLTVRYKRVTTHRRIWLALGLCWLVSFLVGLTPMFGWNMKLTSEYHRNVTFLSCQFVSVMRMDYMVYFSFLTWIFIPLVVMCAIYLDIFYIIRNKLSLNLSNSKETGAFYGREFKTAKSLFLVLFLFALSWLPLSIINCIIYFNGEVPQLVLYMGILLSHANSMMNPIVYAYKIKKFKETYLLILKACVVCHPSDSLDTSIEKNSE
The experiment in a line: Displacement of [125I]I-AB-MECA from human A3 adenosine receptor expressed in CHO cells after 60 min Packard Cobra 2 gamma-counter. The class given is cell-based. On the technique in general: In a radioligand displacement assay an active substance lowers the binding of a labelled ligand.

In series [9] the target is T3, Adenosine receptor A2a (Homo sapiens, UniProt P29274). The experiment in a line: Displacement of [3H]CGS21680 from human A2a adenosine receptor expressed in HEK293 cells after 60 min by Perkin Elmer Liquid Scintillation Analyzer. The class given is cell-based.
In series [10] the target is T4, Adenosine receptor A1 (Homo sapiens, UniProt P30542).
T4 sequence (P30542 whole entry): T1 sequence (whole entry)
The experiment in a line: Displacement of [3H]R-PIA from human A1 adenosine receptor expressed in CHO cells after 60 min by Perkin Elmer Liquid Scintillation Analyzer. Type of series: cell-based.

The target of series [11] is T3, Adenosine receptor A2a. The experiment in a line: Displacement of [3H]CGS21680 from human A2a adenosine receptor expressed in HEK293 cells at 10 uM after 60 min by Perkin Elmer Liquid Scintillation Analyzer. The class given is cell-based.
Series [12] has as its system Mus musculus. The experiment in a line: Toxicity in ip dosed CF-1 albino mouse assessed as behavioral changes after 4 hrs by rotarod test. The class given is organism-based. Conditions: in vivo.
The target of series [13] is T1, Adenosine receptor A1 (Homo sapiens). The experiment in a line: Displacement of [3H]R-PIA from human A1 adenosine receptor expressed in CHO cells at 10 uM after 60 min by Perkin Elmer Liquid Scintillation Analyzer. Type of series: cell-based.
Series [14] concerns Mus musculus. The experiment in a line: Toxicity in ip dosed CF-1 albino mouse assessed as behavioral changes by rotarod test. The class given is organism-based. Conditions: in vivo.
Series [15] has as its system Mus musculus. The experiment in a line: Anticonvulsant activity in ip dosed CF-1 albino mouse administered as single dose after 1 hr by corneal kindled mouse test. The class given is functional, organism-based. The procedure, abridged: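 Mice corneally kindled twice daily (3 mA, 3 s, about 12 days, tetracaine/saline drop before each stimulation) and re-stimulated the day before testing. Single i.p. dose given (n = 4 or 8), then challenged with 3 mA for 3 s at 1 h post-injection. EC50 (±SE) determined.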

Series [16] concerns the target Adenosine receptors; A1 & A3 (Homo sapiens) (UniProt P30542+P0DMS8). The experiment in a line: Selectivity ratio of Ki for human A3 adenosine receptor to Ki for human A1 adenosine receptor.
The species entered for series [17] is Homo sapiens. The experiment in a line: Selectivity ratio of Ki for human A2a adenosine receptor to Ki for human A1 adenosine receptor.

T3 sequence (P29274 whole entry): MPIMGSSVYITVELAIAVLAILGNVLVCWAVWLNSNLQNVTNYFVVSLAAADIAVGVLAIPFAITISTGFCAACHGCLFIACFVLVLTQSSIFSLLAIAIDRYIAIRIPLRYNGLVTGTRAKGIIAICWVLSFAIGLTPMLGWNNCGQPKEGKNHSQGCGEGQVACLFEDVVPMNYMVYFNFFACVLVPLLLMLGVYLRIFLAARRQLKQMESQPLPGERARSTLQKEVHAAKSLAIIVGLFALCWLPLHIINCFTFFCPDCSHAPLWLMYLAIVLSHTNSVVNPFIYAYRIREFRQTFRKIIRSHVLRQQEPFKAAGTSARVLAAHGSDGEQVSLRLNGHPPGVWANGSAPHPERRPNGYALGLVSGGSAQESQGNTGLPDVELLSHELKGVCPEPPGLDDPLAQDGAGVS

Consider `CC[C@@H](Nc1nc(Cl)nc2c1ncn2[C@H]1[C@H](O)[C@H](O)[C@@H]2C[C@@H]21)C1CC1`, for which the inhibition in [1] was 37.3%.

Consider `O[C@@H]1[C@H](O)[C@@H]2C[C@@H]2[C@H]1n1cnc2c(N[C@@H](CC3CC3)C3CC3)nc(Cl)nc21`, for which the inhibition in [1] was found to be 24%.

With `OC[C@H]1O[C@@H](n2cnc3c(NC4CCCC4)nc(Cl)nc32)[C@H](O)[C@@H]1O`, the result in [2], in [3], in series [4], in [6] and in series [7] was inactive. Further, the ED50 in series [5] turned out to be 0.12 mg/kg.

In the case of `CC[C@H](Nc1nc(Cl)nc2c1ncn2[C@H]1[C@H](O)[C@H](O)[C@@H]2C[C@@H]21)C1CC1`, the inhibition in series [1] was determined as 57.9%.

For the compound `O[C@@H]1[C@H](O)[C@@H]2C[C@@H]2[C@H]1n1cnc2c(N[C@@H](C3CCC3)C3CC3)nc(Cl)nc21`, the Ki is 2930 nM in [8], 5470 nM in [9] and 270 nM in series [10]. In addition, the inhibition in [1] worked out at 33.4%.

As for `COC(=O)c1cnn(-c2nc(NC(C3CC3)C3CC3)c3ncn([C@H]4[C@H](O)[C@H](O)[C@@H]5C[C@@H]54)c3n2)c1`, the Ki was determined as 490 nM in series [8], 4110 nM in [9] and 730 nM in series [10].

For `O[C@@H]1[C@H](O)[C@@H]2C[C@@H]2[C@H]1n1cnc2c(N[C@@H](c3ccccc3)C3CC3)nc(Cl)nc21`, the inhibition constant Ki in series [8] amounted to 790 nM; in series [10] it was 3000 nM. Besides, the figures for the inhibition in series [1] and in [11] were -7.4% and 46%, respectively.

As to `O[C@@H]1[C@H](O)[C@@H]2C[C@@H]2[C@H]1n1cnc2c(NC(C3CC3)C3CC3)nc(I)nc21`, the Ki came to 182 nM in series [8], 2230 nM in [9] and 488 nM in [10].

Take `NNc1nc(NC(C2CC2)C2CC2)c2ncn([C@H]3[C@H](O)[C@H](O)[C@@H]4C[C@@H]43)c2n1`: the Ki in [8] worked out at 70 nM; in [10], 210 nM. In addition, the inhibition in series [11] worked out at 43%.

In the case of `O[C@@H]1[C@H](O)[C@@H]2C[C@@H]2[C@H]1n1cnc2c(NCC(C3CC3)C3CC3)nc(Cl)nc21`, the inhibition in series [1] is -9%; in series [11] it was 45%.

For the compound `OC[C@H]1O[C@@H](n2cnc3c(NC4CCCC4)ncnc32)[C@H](O)[C@@H]1O`, the inhibition in [1] worked out at 100%.

`O[C@@H]1[C@H](O)[C@@H]2C[C@@H]2[C@H]1n1cnc2c(NC(C3CC3)C3CC3)ncnc21`: the Ki in [8] was 17 nM; in series [10], 56.1 nM. Besides, the inhibition in [11] was found to be 38%.

Consider `NCCNC(=O)Cc1ccc(NC(=O)Cc2ccc(Nc3ncnc4c3ncn4[C@@H]3O[C@H](CO)[C@@H](O)[C@H]3O)cc2)cc1`, for which the result in series [2], in series [3], in series [4], in [6] and in [7] was inactive. In series [8], this compound had a Ki of 12.4 nM. The inhibition in series [1] came to 94%. The ED50 in series [5] stood at 0.03 mg/kg. Moreover, in [12], the TD50 is 0.14 mg/kg.

For `O[C@@H]1[C@H](O)[C@@H]2C[C@@H]2[C@H]1n1cnc2c(NC(C3CCCC3)C3CCCC3)nc(Cl)nc21`, the inhibition in series [13] is 34%.

For the compound `O[C@@H]1[C@H](O)[C@@H]2C[C@@H]2[C@H]1n1cnc2c(N[C@H](c3ccccc3)C3CC3)nc(Cl)nc21`, in [8], affinity was put at a Ki of 2200 nM. Further, the inhibition in [1] is -2.4%; in [11] it was 36%; in series [13], 50%.

As for `O=C(O)c1cnn(-c2nc(NC(C3CC3)C3CC3)c3ncn([C@H]4[C@H](O)[C@H](O)[C@@H]5C[C@@H]54)c3n2)c1`, the Ki in series [8] was determined as 640 nM; in series [10] it was 1080 nM. In addition, in series [11], the inhibition was determined as 17%.

Turning to `CC(C)[C@H](Nc1nc(Cl)nc2c1ncn2[C@H]1[C@H](O)[C@H](O)[C@@H]2C[C@@H]21)C1CC1`, the inhibition in series [1] was 20.8%.

Regarding `O[C@@H]1[C@H](O)[C@@H]2C[C@@H]2[C@H]1n1cnc2c(N[C@H](CC3CC3)C3CC3)nc(Cl)nc21`, the inhibition in series [1] stood at 18.4%.

As to `CC(C)[C@@H](Nc1nc(Cl)nc2c1ncn2[C@H]1[C@H](O)[C@H](O)[C@@H]2C[C@@H]21)C1CC1`, the inhibition in series [1] was found to be 33.8%.

As to `O[C@@H]1[C@H](O)[C@@H]2C[C@@H]2[C@H]1n1cnc2c(NC(C3CC3)C3CC3)nc(Cl)nc21`, the result in series [2], in [3], in [4], in series [6] and in series [7] was inactive. Also, the TD50 in series [14] is greater than 30 mg/kg. The ED50 in series [5] was determined as 2.74 mg/kg. In series [15], this compound showed an EC50 of 1.79 mg/kg.

As to `O[C@@H]1[C@H](O)[C@@H]2C[C@@H]2[C@H]1n1cnc2c(N[C@H](C3CCC3)C3CC3)nc(Cl)nc21`, the Ki in series [8] was found to be 2790 nM; in [9], 6450 nM; in [10], 120 nM. Further, in series [1], the inhibition turned out to be 18.1%. Moreover, the Ratio Ki in series [16] worked out at 23; in [17], 53.

The term inhibition denotes the change of the read-out against control, counted positive when it falls. A word on the ED50: it is the midpoint of the dose-response relation. For orientation: Ki means a dissociation constant, usually derived from enzyme kinetics or from competition with a known ligand. High values mean a looser hold on the target, low ones a stronger hold on the target. As a reminder, the TD50 is the 50% point of the dose-response relation for the toxic effect studied.

The record behind these values is ChEMBL document CHEMBL2169760 (J Med Chem, 2012).
